Published values pooled from the literature.
Target: Calcium/calmodulin-dependent protein kinase type 1 (CAMK1, Homo sapiens, UniProt Q14012)

Structure (SMILES) | read-out | mode | technique | concentration | measurement | value
C#Cc1n[nH]c2c(-c3cn(C(C)c4ccccn4)c(=O)[nH]c3=O)cc(F)cc12 (stereo not shown) | enzyme activity | inhibitor |  | 1 µM | inhibition | -18.7%
Cn1cc(-c2cc(F)cc(N3CCn4c(cc5c4CCCC5)C3=O)c2CO)cc(Nc2ccc(N3CCN(C4COC4)CC3)cn2)c1=O | enzyme activity | inhibitor |  | 0.1 µM | inhibition | 0%
Cn1cncc1[C@@](O)(COc1ccc(C#N)cc1-c1ccc(OC(F)(F)F)cc1)c1ccc(C#N)cc1 | cell-free assay |  | competition with immobilised ligand | 1 µM | remaining binding | 100%
COc1ncccc1-c1cnn2ccc(N3CCN(C(=O)OC(C)C)CC3)nc12 | binding |  | competition with immobilised ligand | 1 µM | remaining binding | 100%
CC(C)(C)c1cc(C=C(C#N)C#N)cc(Br)c1O | enzyme activity | inhibitor |  | 0.5 µM | remaining activity | 97.5%
Cc1nn(C)cc1-c1nc2c(N3CCN(Cc4ccc(Cl)cc4)CC3)c(Cl)cnc2[nH]1 | binding |  | competition with immobilised ligand | 1 µM | remaining binding | 100%
O=c1[nH]c2ccccc2n1C1CCN(Cc2ccc(-c3[nH]c4cc5ncnc5cc4nc3-c3ccccc3)cc2)CC1 | cell-free assay |  |  | 0.5 µM | remaining signal | 95.1%
C#Cc1n[nH]c2c(-c3cn([C@@H](C)c4ccccc4)c(=O)[nH]c3=O)cc(F)cc12 | enzyme activity | inhibitor |  | 0.1 µM | inhibition | 14.4%
N#CC1(c2ccccn2)CCN(Cc2cc(C(=O)O)c(=O)n3ccccc23)CC1 | cell-free assay |  | competition with immobilised ligand | 1 µM | remaining binding | 76%
COc1cc(Nc2ncc(F)c(Nc3ccc4c(n3)NC(=O)C(C)(C)O4)n2)cc(OC)c1OC | binding |  | competition with immobilised ligand | 10 µM | inhibition | 97%
